The results in this text go back to ChEMBL document CHEMBL1157903, “Synthesis and structure-activity relationships of 2-aryl-4-oxazolylmethoxy benzylglycines and 2-aryl-4-thiazolylmethoxy benzylglycines as novel, potent PPARalpha selective activators- PPARalpha and PPARgamma selectivity modulation” (Bioorg Med Chem Lett, 2010).

Data set [1] in a line: Agonist activity at hamster PPARalpha. It counts as functional, Cricetulus griseus.
Data set [2] concerns the target T1, Peroxisome proliferator-activated receptor alpha (Homo sapiens, UniProt Q07869).
T1 sequence (Q07869 whole entry): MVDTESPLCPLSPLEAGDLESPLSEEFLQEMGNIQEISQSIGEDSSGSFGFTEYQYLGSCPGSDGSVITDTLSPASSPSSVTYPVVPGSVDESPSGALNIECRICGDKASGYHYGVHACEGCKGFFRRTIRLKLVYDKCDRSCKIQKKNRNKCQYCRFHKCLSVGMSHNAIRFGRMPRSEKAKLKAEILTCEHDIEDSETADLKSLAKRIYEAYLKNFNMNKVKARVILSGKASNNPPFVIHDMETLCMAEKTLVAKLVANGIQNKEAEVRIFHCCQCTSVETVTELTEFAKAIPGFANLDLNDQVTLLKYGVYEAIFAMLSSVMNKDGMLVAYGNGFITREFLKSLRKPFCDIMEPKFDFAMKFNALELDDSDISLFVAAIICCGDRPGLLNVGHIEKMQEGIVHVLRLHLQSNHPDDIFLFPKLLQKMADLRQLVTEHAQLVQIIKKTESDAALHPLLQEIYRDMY
In words: Agonist activity against human Gal4-fussed PPARalpha in HEK293 cells by luciferase reporter gene assay. Format: functional, cell-based. In a few lines:
(§1)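 Transactivation assay in HEK293 cells with a luciferase reporter. After cell lysis, luciferin is added and luminescence is read. EC50 is the ligand concentration giving half-maximal fold induction. Maximal efficacy is expressed as % of standards, with fenofibrate at 100 µM = 100% for PPARα and rosiglitazone at 1 µM = 100% for PPARγ. Data are normalized to known agonists at 1 µM.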

For data set [3], the target named is T2, Peroxisome proliferator-activated receptor alpha (Homo sapiens) (UniProt Q07869).
T2 sequence (whole entry): T1 sequence (Q07869 whole entry)
In words: Agonist activity against human Gal4-fussed PPARalpha by luciferase reporter gene assay relative to finofibrate. Format: functional. The essentials: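 Gal4-fused human PPARα transactivation in HEK293 cells with a luciferase reporter, read as luminescence after cell lysis and luciferin addition. EC50 is the ligand concentration (µM) giving half-maximal fold induction. Maximal efficacy is expressed as a percentage of fenofibrate at 100 µM (set as 100%). Intrinsic activity is the response at 1 µM as a percentage of the standard at 1 µM.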
A general note: In a reporter assay the amount or activity of a reporter protein is the signal.

The target in data set [4] is T3, Peroxisome proliferator-activated receptor gamma (Homo sapiens, UniProt P37231).
T3 sequence (P37231 whole entry): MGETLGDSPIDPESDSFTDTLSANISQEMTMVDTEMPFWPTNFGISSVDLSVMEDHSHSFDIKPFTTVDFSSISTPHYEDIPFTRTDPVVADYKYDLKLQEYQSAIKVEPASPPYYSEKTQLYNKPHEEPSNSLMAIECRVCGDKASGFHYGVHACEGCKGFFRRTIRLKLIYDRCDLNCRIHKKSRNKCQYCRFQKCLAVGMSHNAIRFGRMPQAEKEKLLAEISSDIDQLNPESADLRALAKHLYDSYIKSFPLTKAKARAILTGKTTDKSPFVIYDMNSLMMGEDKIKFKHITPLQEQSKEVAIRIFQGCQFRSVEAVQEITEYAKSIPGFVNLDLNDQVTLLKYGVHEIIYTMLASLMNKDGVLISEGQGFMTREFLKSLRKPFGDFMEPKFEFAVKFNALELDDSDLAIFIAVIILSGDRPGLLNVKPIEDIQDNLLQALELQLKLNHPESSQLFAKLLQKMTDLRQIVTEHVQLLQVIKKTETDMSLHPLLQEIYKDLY
Kind of data set: Agonist activity against human Gal4-fussed PPARgamma in HEK293 cells by luciferase reporter gene assay. It counts as functional, cell-based. In a few lines:
as §1

In data set [5] the test system is Hamster. Kind of data set: Antidyslipidemic activity in hamster assessed as decrease in HDL level at 10 mg/kg, po. It counts as functional, Cricetinae. Details: scale not given: the % may be the effect or the level left. In a few lines:
(§2)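 Hamsters kept on high-fat diet for 2 weeks, then dosed 10 mg/kg by oral gavage once daily for 21 days (n = 8). Vehicle: 5% cremophor, 10% NMP, 5% EtOH, 80% water. HDL-c and TG measured at study end. Statistics by Dunnett test, p < 0.05.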

In data set [6] the test system is Hamster. Kind of data set: Antidyslipidemic activity in hamster assessed as decrease in triglyceride level at 10 mg/kg, po. Format: functional, Cricetinae. Also on record: scale not given: the % may be the effect or the level left. In a few lines: as §2
Data set [7] in a line: Drug level in hamster liver at 10 mg/kg, po. Format: ADME, organism-based. Also on record: dose 10 mg/kg, route oral. Particulars: cricetinae, in vivo, read-out: Drug uptake. In a few lines: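 High-fat-fed hamsters (2 weeks on diet), 10 mg/kg po once daily for 21 days (n = 8). Vehicle: 5% cremophor/10% NMP/5% EtOH/80% water. Liver drug level taken 1 h post-dose in the fed state.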

Data set [8] can be described thus: Drug level in hamster plasma at 10 mg/kg, po. It counts as ADME, organism-based. Details: dose 10 mg/kg, route oral. Particulars: cricetinae, in vivo, read-out: Drug uptake. The essentials:
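High-fat-fed hamsters (2 weeks on diet), 10 mg/kg po once daily for 21 days (n = 8). Vehicle: 5% cremophor/10% NMP/5% EtOH/80% water. Plasma drug level taken in the fasted state at 18 h post-dose.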

Data set [9] in a line: Volume of distribution at steady state Sprague-Dawley rat at 5 mg/kg, iv and 10 mg/kg, po. Format: ADME, organism-based. Conditions: in vivo, read-out: Vdss. The essentials:
(§3)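 Male Sprague-Dawley rats (n = 2) given 5 mg/kg IV and 10 mg/kg PO. Vehicle: 10% NMP, 20% PEG-400, 70% potassium phosphate buffer.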

A short description of data set [10]: Clearance in Sprague-Dawley rat at 5 mg/kg, iv and 10 mg/kg, po. Conditions: in vivo. Format: ADME, organism-based. The essentials: as §3
Data set [11] in a line: Half life in Sprague-Dawley rat at 5 mg/kg, iv and 10 mg/kg, po. Format: ADME, organism-based. Particulars: in vivo. In a few lines:
as §3

Data set [12] in a line: Mean retention time in Sprague-Dawley rat at 5 mg/kg, iv and 10 mg/kg, po. It counts as ADME, organism-based. Conditions: in vivo. In a few lines:
as §3

The nature of data set [13]: Oral bioavailability in Sprague-Dawley rat at 10 mg/kg. Format: ADME, organism-based. Conditions: in vivo. The essentials:
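Male Sprague-Dawley rats (n = 2). Oral dose 10 mg/kg, with 5 mg/kg IV for comparison. Vehicle: 10% NMP, 20% PEG-400, 70% potassium phosphate buffer.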

In data set [14] the test system is Hamster. In words: Induction of PDK4 mRNA level in hamster liver at 10 mg/kg, po after 6 hrs relative to fenofibrate. Format: functional, Cricetinae. In a few lines:
(§4)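 Single oral dose of 10 mpk in hamsters, with fenofibrate reference at 100 mpk. Liver PDK4 and HD mRNA measured at 6 h post-dose. Values expressed relative to fenofibrate, set as 100%.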

Data set [15] relates to Hamster. Kind of data set: Induction of hydrase mRNA level in hamster liver at 10 mg/kg, po after 6 hrs relative to fenofibrate. It counts as functional, Cricetinae. The essentials:
as §4

For data set [16], the species on record is Cricetulus griseus. Kind of data set: Agonist activity at hamster PPARalpha relative to fenofibrate. It counts as functional.
For data set [17], the target named is T4, Peroxisome proliferator-activated receptor gamma (Homo sapiens) (UniProt P37231).
T4 sequence (whole entry): T3 sequence (P37231 whole entry)
Kind of data set: Agonist activity against human Gal4-fussed PPARgamma by luciferase reporter gene assay relative to rosiglitazone.

For orientation: pEC50 means −log10 of the EC50, conventionally taken in molar units. The term half-life denotes the time needed for the level to fall by half in the phase considered. By MRT is commonly meant a mean duration of stay, worked out from the concentration-time curve. Broadly, the bioavailability is the share of a dose that reaches the circulation, judged against a reference dose that is usually intravenous.

pEC50: −log10 of the molar value.

As to `COC(=O)N(CC(=O)O)Cc1cccc(OCc2coc(-c3ccc(Cl)cc3)n2)c1`, the negative-log EC50 (pEC50) is 6.01 in [1], 7.19 in data set [2] and 5.04 in [4]. The Emax in data set [3] stood at 78%; in data set [16], 84%; in data set [17], 46%. For the same compound, the Activity amounted to 44% in data set [5], 84% in data set [6], 505% in [14] and 192% in [15]. Also, the concentration in data set [7] amounted to 83.8 µM; in data set [8], 72.9 µM. Further, in data set [9], the Vd came to 0.2 L/kg. The clearance in data set [10] amounted to 0.7 mL/min/kg. The half-life in data set [11] was 4.6 h. This compound returned an MRT in data set [12] of 10.7 h. The compound further registered a bioavailability in [13] of 75%.
